Key:
[1] = Toxicity in mouse xenografted with human HCT116 cells assessed as reduction in body weight at 0.5 mg/kg, ip qd for 21 days administration starting from 10 days after tumor cell implantation measured every 2 or 4 days till the end of the treatment period; assay type: organism-based; settings: in vivo
In short: (§1)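 Nude mice bearing HCT116 xenografts were given intraperitoneal doses on 21 consecutive days, with n = 6 per group including an untreated control group. Body weight was recorded to assess toxicity. Data are mean ± SEM, compared with the control group by Student's t test.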

HCT-116 [2] = test: Antitumor activity against human HCT116 cells xenografted in mouse assessed as reduction in tumor growth at 0.5 mg/kg, ip qd for 21 days administration starting from 10 days after tumor cell implantation measured every 2 or 4 days till the end of the treatment period relative to control; assay type: functional; settings: HCT-116, ip, read-out: TGI
In short: (§2)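 HCT116 xenografts in nude mice; intraperitoneal dosing on 21 consecutive days; tumour growth inhibition (TGI) versus untreated control, with body weight recorded. n = 6 mice per group; mean ± SEM; significance by Student's t test versus control.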

MDA-MB-435 = test: Antiproliferative activity against human MDA-MB-435 cells assessed as reduction in cell viability incubated for 72 hrs by CCK8 assay; assay type: functional, cell-based; settings: MDA-MB-435, 72 h
[3] = Toxicity in mouse xenografted with human HCT116 cells assessed as reduction in body weight at 16 mg/kg, ip qd for 21 days administration starting from 10 days after tumor cell implantation measured every 2 or 4 days till the end of the treatment period; assay type: organism-based; settings: in vivo; in short: as §1
HCT-116 [4] = test: Antiproliferative activity against human HCT116 cells assessed as reduction in cell viability incubated for 72 hrs by CCK8 assay; assay type: functional, cell-based; settings: HCT-116, 72 h
HCT-116 [5] = test: Antitumor activity against human HCT116 cells xenografted in mouse assessed as reduction in tumor growth at 16 mg/kg, ip qd for 21 days administration starting from 10 days after tumor cell implantation measured every 2 or 4 days till the end of the treatment period relative to control; assay type: functional; settings: HCT-116, ip, read-out: TGI; in short: as §2
A549 = test: Antiproliferative activity against human A549 cells assessed as reduction in cell viability incubated for 72 hrs by CCK8 assay; assay type: functional, cell-based; settings: A549, 72 h
[6] = Aqueous solubility of compound at pH 7.4; assay type: physicochemical

IC50 (MDA-MB-435) [µM]	IC50 (HCT-116 [4]) [µM]	IC50 (A549) [µM]	solubility [6] [µg/mL]	Structure (SMILES)	Activity [1]	inhibition in vivo at 0.5 mg/kg (HCT-116 [2]) [%]	Activity [3]	inhibition in vivo at 16 mg/kg (HCT-116 [5]) [%]
–	–	–	–	CC[C@@]1(O)C(=O)OCc2c1cc1n(c2=O)Cc2cc3c(CN(C)C)c(O)ccc3nc2-1 [TOPOTECAN]	Toxic	68.5	–	–
> 200	87.2	> 200	850	COc1ccc2c(c1)cc1n2CCn2c-1[n+](C)c1ccc(F)cc1c2=O	–	–	Non-Toxic	66.6

Source: ChEMBL document CHEMBL4376872, “Scaffold Hopping of Natural Product Evodiamine: Discovery of a Novel Antitumor Scaffold with Excellent Potency against Colon Cancer” (J Med Chem, 2020)
